Laboratory results as given in the RNAGym collection of RNA variant scans (doi:10.1002/anie.201605470).

B1: Osa-1-4 twister ribozyme (parent)
chain: CCGCCUAACACUGCCAAUGCCGGUCCCAAGCCCGGAUAAAAGUGGAGGGGGCGG

Variants of: B1
Assay: self-cleavage, relative activity (ratio to wild type); higher = more cleavage; co-transcriptional
Summary of the method: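 The 48 positions downstream of the cleavage site in a DNA template for a 54-nucleotide Oryza sativa twister ribozyme carried 97 % wild-type base and 1 % of each other base. After in vitro transcription (2 h, 37 °C) with co-transcriptional self-cleavage, the RNA was reverse-transcribed with a template-switching oligonucleotide, PCR-amplified and deep-sequenced. Relative activity is the fraction cleaved, judged by reads with or without upstream sequence and normalised to wild type.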

| Variant | self-cleavage |
| --- | --- |
| CCGCCUAACACUGCCAAUGCCGGUCGCAAGCCCGGAUAAAAGUGGAAGGGGCGG | 0.05 |
| CCGCCUAACACUGCCAAUGCCGGUCGCAAGCCCGGAUAAAAGUGGACGGGGCGG | 0.04 |
| CCGCCUAACACUGCCAAUGCCGGUCGCAAGCCCGGAUAAAAGUGGAUGGGGCGG | 0.06 |
| CCGCCUAACACUGCCAAUGCCGGUCUUAAGCCCGGAUAAAAGUGGAGGGGGCGG | 0.24 |
| CCGCCUAACACUGCCAAUGCCGGUCUGAAGCCCGGAUAAAAGUGGAGGGGGCGG | 0.06 |
| CCGCCUAACACUGCCAAUGCCGGUCUAAAGCCCGGAUAAAAGUGGAGGGGGCGG | 0.07 |
| CCGCCUAACACUGCCAAUGCCAGUCGCAAGCCCGGAUAAAAGUGGAGGGGGCGG | 0.15 |
| CCGCCUAACACUGCCAAUGCCUGUCGCAAGCCCGGAUAAAAGUGGAGGGGGCGG | 0.08 |
| CCGCCUAACACUGCCAAUGCCCGUCGCAAGCCCGGAUAAAAGUGGAGGGGGCGG | 0.06 |
| CCGCCUAACACUGCCAAUGCCGGUCUCAAGGCCGGAUAAAAGUGGAGGGGGCGG | 0.07 |
| CCGCCUAACACUGCCAAUGCCGGUCUCAAGACCGGAUAAAAGUGGAGGGGGCGG | 0.05 |
| CCGCCUAACACUGCCAAUGCCGGUCUCAAGUCCGGAUAAAAGUGGAGGGGGCGG | 0.16 |
| CCGCCUAACACUCCCAAUGCCGGUCGCAAGCCCGGAUAAAAGUGGAGGGGGCGG | 0.01 |
| CCGCCUAACACUACCAAUGCCGGUCGCAAGCCCGGAUAAAAGUGGAGGGGGCGG | 0.03 |
| CCGCCUAACACUUCCAAUGCCGGUCGCAAGCCCGGAUAAAAGUGGAGGGGGCGG | 0.01 |
| CCGCCUAACACCGCCAAUGCCGGUCGCAAGCCCGGAUAAAAGUGGAGGGGGCGG | 0.05 |
| CCGCCUAACACGGCCAAUGCCGGUCGCAAGCCCGGAUAAAAGUGGAGGGGGCGG | 0.07 |
| CCGCCUAACACAGCCAAUGCCGGUCGCAAGCCCGGAUAAAAGUGGAGGGGGCGG | 0.07 |
| CCGCCUAACACUGCCAAUGCCGGUCGCAAGCCCGGAUAAAAGUGGAGGGGGGGG | 0.16 |
| CCGCCUAACACUGCCAAUGCCGGUCGCAAGCCCGGAUAAAAGUGGAGGGGGUGG | 0.11 |
| CCGCCUAACACUGCCAAUGCCGGUCGCAAGCCCGGAUAAAAGUGUAGGGGGCGG | 0.02 |
| CCGCCUAACACUGCCAAUGCCGGUCGCAAGCCCGGAUAAAAGUGCAGGGGGCGG | 0.03 |
| CCGCCUAACACUGCCAAUGCCGGUCGCAAGCCCGGAUAAAAGUGAAGGGGGCGG | 0.05 |
| CCGCCUAACACUGCCAAUGCCGGUCGCAAGCCCAGAUAAAAGUGGAGGGGGCGG | 0.18 |
| CCGCCUAACACUGCCAAUGCCGGUCGCAAGCCCCGAUAAAAGUGGAGGGGGCGG | 0.08 |

| Variant | self-cleavage |
| --- | --- |
| CCGCCUAACACUGCCAAUGCCGGUCGCAAGCCCUGAUAAAAGUGGAGGGGGCGG | 0.08 |
| CCGCCUAACACUGCCAAUGCCGGUCGCAAGCCCGGAUAAAAGUCGAGGGGGCGG | 0.09 |
| CCGCCUAACACUGCCAAUGCCGGUCGCAAGCCCGGAUAAAAGUUGAGGGGGCGG | 0.08 |
| CCGCCUAACACUGCCAAUGCCGGUCGCAAGCCCGGAUAAAAGUAGAGGGGGCGG | 0.09 |
| CCGCCUAACACUGCCAAUGCCGGUCGCAAGCCCGGAUAAAAGCGGAGGGGGCGG | 0.07 |
| CCGCCUAACACUGCCAAUGCCGGUCGCAAGCCCGGAUAAAAGAGGAGGGGGCGG | 0.09 |
| CCGCCUAACACUGCCAAUGCCGGUCGCAAGCCCGGAUAAAAGGGGAGGGGGCGG | 0.07 |
| CCGCCUAACACUGCCAAUGCCGGUCUCAAGCCCGGAUAAAAGUGGAGGGGGAGG | 0.71 |
| CCGCCUAACACUGCCAAUGCCGGUCUCAAGCCCGGAUAAAAGUGGAGGGGGUGG | 0.98 |
| CCGCCUAACACUGCCAAUGCCGGUCUCAAGCCCGGAUAAAAGUGGAGGGGGGGG | 0.84 |
| CCGCCUAACACUGCCAAUGCCGGUCGCAAGCCCGGAUAAAAGUGGAGCGGGCGG | 0.74 |
| CCGCCUAACACUGCCAAUGCCGGUCGCAAGCCCGGAUAAAAGUGGAGAGGGCGG | 0.06 |
| CCGCCUAACACUGCCAAUGCCGGUCGCAAGCCCGGAUAAAAGUGGAGUGGGCGG | 0.08 |
| CCGCCUAACACUGCCAAUGCCGGUCGCAAGCCCGGAUAAAAGUGGAGGGGACGG | 0.1 |
| CCGCCUAACACUGCCAAUGCCGGUCGCAAGCCCGGAUAAAAGUGGAGGGGUCGG | 0.06 |
| CCGCCUAACACUGCCAAUGCCGGUCGCAAGCCCGGAUAAAAGUGGAGGGGCCGG | 0.05 |
| CCGCCUAACACUGCCAAUGCCGGUCGCAAGCCCGGAUAAAAUUGGAGGGGGCGG | 0.02 |
| CCGCCUAACACUGCCAAUGCCGGUCGCAAGCCCGGAUAAAACUGGAGGGGGCGG | 0.05 |
| CCGCCUAACACUGCCAAUGCCGGUCGCAAGCCCGGAUAAAAAUGGAGGGGGCGG | 0.08 |
| CCGCCUAACACUGCCAAUGCCGAUCUCAAGCCCGGAUAAAAGUGGAGGGGGCGG | 0.15 |
| CCGCCUAACACUCCCAAUGCCGGUCUCAAGCCCGGAUAAAAGUGGAGGGGGCGG | 0.02 |
| CCGCCUAACACUUCCAAUGCCGGUCUCAAGCCCGGAUAAAAGUGGAGGGGGCGG | 0.03 |
| CCGCCUAACACUACCAAUGCCGGUCUCAAGCCCGGAUAAAAGUGGAGGGGGCGG | 0.05 |
| CCGCCUAACACUGCCAAUGCCGGUCUCAAGCCGGGAUAAAAGUGGAGGGGGCGG | 0.07 |
| CCGCCUAACACUGCCAAUGCCGGUCUCAAGCCAGGAUAAAAGUGGAGGGGGCGG | 0.09 |

| Variant | self-cleavage |
| --- | --- |
| CCGCCUAACACUGCCAAUGCCGGUCUCAAGCCUGGAUAAAAGUGGAGGGGGCGG | 0.32 |
| CCGCCUAACACUGCCAAUGCCGGUCGCAAGCCCGGAUAAAAGUGGAGGGGGCGU | 0.15 |
| CCGCCUAACACUGCCAAUGCCGGUCGCAAGCCCGGAUAAAAGUGGAGGGGGCGC | 0.08 |
| CCGCCUAACACUGCCAAUGCCGGUCGCAAGCCCGGAUAAAAGUGGAGGGGGCGA | 0.08 |
| CCGCCUAACACUGCCAAUGCCGGUCUCAAGCGCGGAUAAAAGUGGAGGGGGCGG | 0.27 |
| CCGCCUAACACUGCCAAUGCCGGUCUCAAGCUCGGAUAAAAGUGGAGGGGGCGG | 0.09 |
| CCGCCUAACACUGCCAAUGCCGGUCUCAAGCACGGAUAAAAGUGGAGGGGGCGG | 0.06 |
| CCGCCUAACACUGCCAAUGCCGGUCUCAAGCCCGGAUAAAAGUGGAGGGGGCGG | 0.98 |
| CCGCCUAACACUGCCAAUGCCGGUCGCAAGCCCGGAUAAAAGUGGAGGGGGCCG | 0.03 |
| CCGCCUAACACUGCCAAUGCCGGUCGCAAGCCCGGAUAAAAGUGGAGGGGGCUG | 0.06 |
| CCGCCUAACACUGCCAAUGCCGGUCGCAAGCCCGGAUAAAAGUGGAGGGGGCAG | 0.11 |
| CCGCCUAACACUGCCAAUGCCGGUCGCAAGCCCGCAUAAAAGUGGAGGGGGCGG | 0.07 |
| CCGCCUAACACUGCCAAUGCCGGUCGCAAGCCCGAAUAAAAGUGGAGGGGGCGG | 0.08 |
| CCGCCUAACACUGCCAAUGCCGGUCGCAAGCCCGUAUAAAAGUGGAGGGGGCGG | 0.09 |
| CCGCCUAACACUGCCAAUGCCGGGCGCAAGCCCGGAUAAAAGUGGAGGGGGCGG | 0.02 |
| CCGCCUAACACUGCCAAUGCCGGCCGCAAGCCCGGAUAAAAGUGGAGGGGGCGG | 0.04 |
| CCGCCUAACACUGCCAAUGCCGGACGCAAGCCCGGAUAAAAGUGGAGGGGGCGG | 0.04 |
| CCGCCUAACACUGCCAAUGCCGGUCGCAAGCCCGGAUAAAAGUGGAGGAGGCGG | 0.04 |
| CCGCCUAACACUGCCAAUGCCGGUCGCAAGCCCGGAUAAAAGUGGAGGCGGCGG | 0.03 |
| CCGCCUAACACUGCCAAUGCCGGUCGCAAGCCCGGAUAAAAGUGGAGGUGGCGG | 0.04 |
| CCGCCUAACACUGCCAAAGCCGGUCGCAAGCCCGGAUAAAAGUGGAGGGGGCGG | 0.09 |
| CCGCCUAACACUGCCAAGGCCGGUCGCAAGCCCGGAUAAAAGUGGAGGGGGCGG | 0.13 |
| CCGCCUAACACUGCCAACGCCGGUCGCAAGCCCGGAUAAAAGUGGAGGGGGCGG | 0.1 |
| CCGCCUAACACUGCCAAUGCCGGUCGCAAGCCCGGAUAAAAGUGGAGGGCGCGG | 0.09 |
| CCGCCUAACACUGCCAAUGCCGGUCGCAAGCCCGGAUAAAAGUGGAGGGUGCGG | 0.09 |

| Variant | self-cleavage |
| --- | --- |
| CCGCCUAACACUGCCAAUGCCGGUCGCAAGCCCGGAUAAAAGUGGAGGGAGCGG | 0.1 |
| CCGCCUAACACUGCCAAUUCCGGUCUCAAGCCCGGAUAAAAGUGGAGGGGGCGG | 0.05 |
| CCGCCUAACACUGCCAAUCCCGGUCUCAAGCCCGGAUAAAAGUGGAGGGGGCGG | 0.04 |
| CCGCCUAACACUGCCAAUACCGGUCUCAAGCCCGGAUAAAAGUGGAGGGGGCGG | 0.14 |
| CCGCCUAACACUGCCAAUGCCGCUCGCAAGCCCGGAUAAAAGUGGAGGGGGCGG | 0.04 |
| CCGCCUAACACUGCCAAUGCCGAUCGCAAGCCCGGAUAAAAGUGGAGGGGGCGG | 0.08 |
| CCGCCUAACACUGCCAAUGCCGUUCGCAAGCCCGGAUAAAAGUGGAGGGGGCGG | 0.02 |
| CCGCCUAACACUGCCAAUGCCGGUCGCAAGCCCGGAGAAAAGUGGAGGGGGCGG | 0.1 |
| CCGCCUAACACUGCCAAUGCCGGUCGCAAGCCCGGACAAAAGUGGAGGGGGCGG | 0.1 |
| CCGCCUAACACUGCCAAUGCCGGUCGCAAGCCCGGAAAAAAGUGGAGGGGGCGG | 0.09 |
| CCGCCUAACACUGCCAAUCCCGGUCGCAAGCCCGGAUAAAAGUGGAGGGGGCGG | 0.04 |
| CCGCCUAACACUGCCAAUACCGGUCGCAAGCCCGGAUAAAAGUGGAGGGGGCGG | 0.08 |
| CCGCCUAACACUGCCAAUUCCGGUCGCAAGCCCGGAUAAAAGUGGAGGGGGCGG | 0.05 |
| CCGCCUAACACUGCCAAUGCCGGUCGCAAACCCGGAUAAAAGUGGAGGGGGCGG | 0.06 |
| CCGCCUAACACUGCCAAUGCCGGUCGCAAUCCCGGAUAAAAGUGGAGGGGGCGG | 0.03 |
| CCGCCUAACACUGCCAAUGCCGGUCGCAACCCCGGAUAAAAGUGGAGGGGGCGG | 0.05 |
| CCGCCUAAUACUGCCAAUGCCGGUCUCAAGCCCGGAUAAAAGUGGAGGGGGCGG | 0.55 |
| CCGCCUAAGACUGCCAAUGCCGGUCUCAAGCCCGGAUAAAAGUGGAGGGGGCGG | 0.24 |
| CCGCCUAAAACUGCCAAUGCCGGUCUCAAGCCCGGAUAAAAGUGGAGGGGGCGG | 0.26 |
| CCGCCUAACACUGCCAAUGCCCGUCUCAAGCCCGGAUAAAAGUGGAGGGGGCGG | 0.08 |
| CCGCCUAACACUGCCAAUGCCUGUCUCAAGCCCGGAUAAAAGUGGAGGGGGCGG | 0.74 |
| CCGCCUAACACUGCCAAUGCCAGUCUCAAGCCCGGAUAAAAGUGGAGGGGGCGG | 0.91 |
